Assay outcomes deposited in PubChem by several laboratories.
Most compounds without a hit are left out; they make up all but 4% or so of the library.
GPR7 antagonist: human neuropeptides B/W receptor 1 antagonism | inhibition, % at 4.4 µM | AID 1861 | GPR7-expressing cells, fluorescence antagonist assay | P48145 | 290,000 tested, 1.1% active; in the data active = inhibition above about 16%, passing the limit was not always enough;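 also: cells stimulated with the agonist NPW; 0% = agonist with vehicle and 100% = vehicle without agonist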
Target sequence (P48145 whole entry, looked up): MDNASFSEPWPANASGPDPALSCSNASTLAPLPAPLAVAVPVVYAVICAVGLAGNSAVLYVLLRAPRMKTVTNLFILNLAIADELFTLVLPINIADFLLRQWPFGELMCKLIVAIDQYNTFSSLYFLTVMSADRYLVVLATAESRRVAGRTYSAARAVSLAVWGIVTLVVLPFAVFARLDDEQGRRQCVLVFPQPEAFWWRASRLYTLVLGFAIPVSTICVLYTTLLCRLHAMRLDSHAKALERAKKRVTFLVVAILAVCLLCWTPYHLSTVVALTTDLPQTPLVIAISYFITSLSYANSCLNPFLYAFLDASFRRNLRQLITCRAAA
DAGLB inhibitor: diacylglycerol lipase beta (human) inhibition; inhibition, % at 5.17 µM; 340,000 tested, 0.059% active; AID 504411; Q8NCG7; HEK293T DAGLB membrane lysate, EnzChek fluorogenic substrate; in the data active = inhibition above about 34%;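 also: 0% = enzyme with vehicle and 100% = wells lacking enzyme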
TAAR1 ag: human TAAR1 agonism | CHO RD-HGA16 TAAR1, Fluo-8 calcium fluorescence; vehicle wells 0%, saturating PEA agonist 100% | activation, % at 3 µM | 360,000 tested, 0.99% active;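 active = activation above the mean activation of all test compounds in the run plus 3 SD, cut at about 38% in these data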
Target sequence (Q96RJ0 whole entry, looked up): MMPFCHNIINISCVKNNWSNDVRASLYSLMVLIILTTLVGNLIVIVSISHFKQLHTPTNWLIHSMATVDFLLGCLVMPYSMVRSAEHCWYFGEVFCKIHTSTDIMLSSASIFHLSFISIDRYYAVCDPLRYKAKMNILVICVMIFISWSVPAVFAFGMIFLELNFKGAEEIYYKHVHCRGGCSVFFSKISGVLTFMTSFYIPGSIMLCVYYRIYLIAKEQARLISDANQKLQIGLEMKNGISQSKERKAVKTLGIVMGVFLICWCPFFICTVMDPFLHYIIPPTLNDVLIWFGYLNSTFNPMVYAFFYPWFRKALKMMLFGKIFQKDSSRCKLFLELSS
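Assay system: CHO-derived RD-HGA16 cells with stable Gα16 and human TAAR1; timing: 17-24 h seeding, 75 min 37 °C dye, 30 min RT; read-out: % activation from peak over basal fluorescence ratio, DMSO-to-PEA scaled; measured by: kinetic Fluo-8 calcium fluorescence; benchmarks: low control DMSO, high control PEA (EC100); doses: 3 µM single concentration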
TAAR1 antagonist: human TAAR1 antagonism | Q96RJ0 | CHO RD-HGA16 TAAR1, Fluo-8 calcium fluorescence, antagonist | inhibition, % at 3 µM | 360,000 tested, 1.5% active;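 active = inhibition above a per-plate cutoff, the mean inhibition of test compounds on that plate plus 3 SD, cut at about 49% in these data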;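 also: 0% = DMSO plus EC80 beta-PEA response and 100% = DMSO alone without agonist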
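Test system – hTAAR1-expressing CHO RD-HGA16 cells, Gα16-coupled · Also added – β-PEA at EC80 concentration, post-compound challenge · Compound – 3 µM, single point · Incubation – dye loading 75 min at 37 °C, then 30 min room temperature · Measured by – Fluo-8 intracellular calcium dye fluorescence, real-time kinetic reads · Benchmarks – vehicle and agonist controls · Replicates – singlicate, one well per test compound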
MPTP block: blocks calcium-induced mitochondrial swelling; isolated mouse mitochondria, Ca2+ swelling absorbance, 30 min; inhibition, % at 10 µM; 360,000 tested, 1.4% active;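 active = inhibition of 50% or more, scaled per plate between neutral and stimulator controls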;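 also: 0% = DMSO wells given calcium and 100% = 1 mM EGTA wells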
The depositor's hits bear a star; · = no result given.

SMILES | GPR7 antagonist | DAGLB inhibitor | TAAR1 ag | TAAR1 antagonist | MPTP block
N#CC1=C2SCC(O)(c3ccccc3)N2C(=O)CC1c1ccccc1F (centres undefined) | -4 | 0 | 8 | -12 | 0
CCCNC(=O)c1cc2c(c(-c3cccc(-c4ccc(F)cc4)c3)n1)[C@@H](CCO)N(S(=O)C(C)(C)C)C2 (some centres undefined) | · | · | 12 | 49* | 0
CC(C)CCNc1nc(N)c([N+](=O)[O-])c(NCC2CCCO2)n1 (centres undefined) | -18 | -2 | 39* | -8 | 11
CCN(CC(=O)Nc1ccc(NC(C)=O)cc1)C(=O)c1cn(-c2ccccc2)nc1-c1cccs1 | · | 1 | 13 | 64* | 0
O=C(OCC(=O)N1CCN(C(=O)c2ccco2)CC1)c1ccccc1OCc1ccc(Cl)cc1 | 28* | -3 | 8 | 32 | -1
Cc1cc(C(=O)N2CCN(C/C=C/c3ccccc3)CC2)cs1 | 20* | 2 | · | · | 0
O=C(N[C@H](C(=O)N1CCC[C@H]1C(=O)NCc1ccccc1)c1ccccc1)c1ccccc1 | · | · | 1 | -14 | ·
O=C(O)c1ccc(N/N=C/c2ccncc2)cc1 | -1 | -1 | 1 | -3 | 0
COc1cc(/C=C2/CCCC(C(=O)C(F)(F)F)=C2O)ccc1O | 14 | -3 | 0 | -29 | 3
C#CCN(C[C@@H]1[C@@H](OC(=O)NCC2CCCCC2)[C@@H](OC(=O)NCC2CCCCC2)Cn2c(=O)n(CCCCCC)c(=O)n21)S(=O)(=O)c1ccc(C)cc1 | · | -33 | 0 | -26 | -2
CC(C)C[C@@H](CN)NC(=O)c1nc[nH]c1C(=O)N[C@@H](CC(C)C)C(=O)CNC[C@H](C)NC(=O)c1nc[nH]c1C(=O)N[C@@H](CC(C)C)C(=O)O | · | -1 | · | · | 0
COc1cccc(OC)c1C(=O)NC(=S)Nc1cc(-c2nc3ccccc3[nH]2)ccc1Cl | -19 | -1 | 11 | 50* | 0
Cc1cccc2nc(-c3ccccc3)c(-c3ccc(CN4CCC(n5cc(-c6ccccc6)[nH]c5=O)CC4)cc3)nc12 | · | · | 2 | -9 | ·
CCOC(=O)c1cccc(NC(=O)CSc2nncn2-c2ccccn2)c1 | 11 | -4 | 3 | -14 | 0
O=C(Nc1ccc(-c2noc(-c3cccs3)n2)cc1)c1cccnc1 | -1 | 1 | 17 | 56* | -3
Cc1ccc(S(=O)(=O)N2CC3(O)CN(C(=O)OC(C)C)N(C(=O)OC(C)C)CC3(OC(=O)NCc3ccccc3)C2)cc1 (centres undefined) | · | 1 | 9 | 60* | 0
CN1/C(=C/C2CC(=O)N(c3cccc4ccccc34)C2=O)C(C)(C)c2ccccc21 (centres undefined) | 10 | 3 | 16 | 50* | -1
CC(C)(C)c1nnc(N/N=C/c2cc(Br)ccc2O)n(N)c1=O | -9 | 10 | 25 | 68* | 4
Fc1ccc(CN2CCN(c3ncc(Cc4ccccc4)cn3)CC2)c(Cl)c1 | · | · | 1 | -23 | ·
Cc1ccccc1NC(=O)C1C(=O)Nc2ccccc2C(=O)N1Cc1ccccc1 (centres undefined) | · | · | 1 | 0 | 0
COc1cccc(/C=N/n2c(-c3ccco3)nc3ccccc3c2=O)c1 | -7 | -4 | 14 | 49* | -1
COC(=O)c1cc2c(c3c4cc(C)ccc4n(S(=O)(=O)c4cccc(C)c4)c13)C(=O)N(C)C2 | · | · | -2 | -41 | ·
O=C(/C=C/c1ccccc1)NC(NC(=S)Nc1cccc(O)c1)C(Cl)(Cl)Cl (centres undefined) | 5 | -4 | 9 | 0 | 25
Cc1nc(N2CCCCC2)[nH]c(=O)c1CN(C)N=O | · | -12 | 4 | -23 | 3
COc1cc(OC)cc(-c2c(Sc3ccccc3)c3cc(-c4cnc(OC)nc4)ccc3n2C)c1 | · | · | -1 | 4 | 0
SMILES | GPR7 antagonist | DAGLB inhibitor | TAAR1 ag | TAAR1 antagonist | MPTP block
O=c1c2ccccc2nc(COc2ccccc2)n1/N=C/c1cn[nH]c1-c1ccccc1 | -6 | -3 | 9 | 55* | -10
O=C(NCc1cccs1)Nc1cccc(Cl)c1 | 0 | -3 | 8 | 9 | 2
O=C1NC(Cc2ccc(O)cc2)c2nc3ccc(F)cc3c(=O)n2-c2cc3ccccc3cc21 (centres undefined) | · | -1 | 8 | 50* | 0
CCOC(=O)C1(C)CCCCN1C(=O)c1ccoc1 (centres undefined) | · | · | 1 | -18 | 2
Cc1cccc(N2CCN(C(=O)C3CCN(c4nnc(-n5cccc5)s4)CC3)CC2C)c1 (centres undefined) | -6 | 1 | 7 | 49* | 0
Cc1ccc(NC(=O)CSc2nc(N)cc(N)n2)cc1S(=O)(=O)N1CCOCC1 | 20* | -1 | -1 | -12 | 1
COc1ccc(-c2cc(NC(C)=O)c3ncc(-c4ccc(OC)c(OC)c4)n3c2)c(OC)c1 | · | · | -1 | -9 | 0
O=C(Nc1ccc(F)c(Cl)c1)c1cc(C2CCCN(C(=O)CCc3ccccc3)C2)on1 (centres undefined) | · | · | 2 | 21 | 3
CCCSc1nc(N)c(C#N)c(-c2ccc(C)cc2)c1C#N | -7 | -9 | 31 | 54* | 0
COc1ccc(N2CCN(c3cc(C(=O)Nc4cc(OC)c(OC)c(OC)c4)ncn3)CC2)cc1OC | · | · | 6 | 10 | -3
CCn1c(Cl)c(C=O)s/c1=N\S(=O)(=O)c1ccccc1 | 45* | -4 | 5 | 29 | 0
Clc1ccc(Cn2ncc3c(N4CCCCC4)ncnc32)c(Cl)c1 | -5 | -1 | 36 | 78* | ·
Cc1ccc(NC(=O)c2cc(-c3cccs3)nc3ccccc23)nc1 | -12 | -7 | 10 | 53* | 1
COc1ccc(S(=O)(=O)N2CCN(CC(=O)Nc3ccc(F)c(F)c3)CC2)cc1 | 30* | -4 | 2 | 25 | -2
CC(C)c1c(C(=O)N/N=C/c2ccco2)nnn1-c1nonc1N | -4 | 0 | 43* | -6 | -2
O=S(=O)(c1cccc(-c2csc(N/N=C/c3ccco3)n2)c1)N1CCOCC1 | 0 | 2 | 12 | 60* | 2
COc1ccc(NC(=O)NN2CCN(C)CC2)cc1OC | -12 | -2 | 2 | -4 | -2
Cc1cccc(C)c1NC(=O)C1(N2C(=O)CC2c2ccccc2)CCCCC1 (centres undefined) | 18* | -2 | 2 | 1 | 2
COc1ccc(-c2cc(C(=O)N3CCN(c4ccccc4O)CC3)c3ccccc3n2)cc1 | · | 1 | 20 | 62* | 0
CCN(CC)S(=O)(=O)c1cccc(C(=O)Nc2nc3cc4c(cc3s2)OCCO4)c1 | -2 | 2 | 4 | 52* | 2
O=C(c1ccc2n[nH]nc2c1)N1CCN(c2ccc(C(F)(F)F)cn2)CC1 | · | 2 | 2 | -7 | 0
CCCCCc1ccc(OCCOCCn2c[n+](C)c3ccccc32)c(CCCCC)c1 | 40* | 4 | · | · | 48
CCCCCCCCN1C(=O)[C@@H](CC(=O)NCc2ccc(OC)c(OC)c2)C[C@@]2(C(=O)OC)C1=C[C@H](C1CCCC1)O[C@@H]2C | · | · | 0 | -21 | ·
CNc1cnc(-c2ccc(F)c(F)c2F)cn1 | · | · | -1 | -24 | 1
